From article PMC12126168 (Drug Design, Development and Therapy, 2025) come the findings set out here.

One data set has as its system various tumor cell lines. In words: Antiproliferative activity on various tumor cell lines. It is filed as cell-based. Particulars: read-out: IC50 against a variety of cell lines. In a few lines:
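Cells seeded at 1000 per well in 18 μL medium and pre-incubated 24 h at 37°C, 5% CO2. Test compound in DMSO (final DMSO <0.1%) added at 10 points, 2-fold dilutions from 10 μM, then cultured 72 h. Cell-Titer glo reagent added and […]. Inhibition computed per concentration and IC50 obtained from sigmoid curve fit.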

Data set [1] is described as follows: Single-dose pharmacokinetics in SD rats. It is filed as in vivo. Particulars: after gavage or tail vein injection of V12. In a few lines: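 Male SD rats (240–280 g), 4 groups of 3. Compound in DMSO/castor oil/saline 5%/5%/90%, dosed 1 mg/kg i.v. or 10 mg/kg orally. Blood drawn from fundus venous plexus at 2, 5, 15, 30 min and 1, 2, 4, 8, 24 h into heparin tubes, then centrifuged at 4°C for plasma. Plasma levels measured by LC-MS/MS with non-compartmental analysis.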

Data set [2] is described as follows: Body weight of nude mice after oral administration. The class given is in vivo. Particulars: oral doses 100 mg/kg and 300 mg/kg.

Regarding `CONC(=O)c1cccc2c1cc(C)n2-c1nc2c(c(NCc3ccccc3)n1)CCCN2` [V12, 1-(4-(Benzylamino)-5,6,7,8-Tetrahydropyrido[2,3-D]pyrimidin-2-Yl)-N-Methoxy-2-Methyl-1H-Indole-4-Carboxamide], in the data set on various tumor cell lines, the half-maximal inhibitory concentration (IC50) was less than 1 µM. In addition, the metabolism in vivo entry in data set [1] is “rapidly metabolizes into V13”. Further, the “body weight of the nude mice” value in data set [2] is reported as “comparable to that of the control group”.

As for `Cc1cc2c(C(=O)O)cccc2n1-c1nc2c(c(NCc3ccccc3)n1)CCCN2` [V13, 1-(4-(Benzylamino)-5,6,7,8-Tetrahydropyrido[2,3-D]pyrimidin-2-Yl)-2-Methyl-1H-Indole-4-Carboxylic Acid], in the data set on various tumor cell lines, the IC50 is less than 1 µM.
